Test results as given in ChEMBL document CHEMBL4699391, “Conversion of amino acids to aryl/heteroaryl ethanol metabolites using human CYP2D6-expressing live baker''s yeast” (RSC Med Chem, 2020).
Calls of active or inactive are those of the source.

What was measured:
N2a [1] = test: Neuroprotective activity against corticosterone-induced neurotoxicity in mouse N2a cells assessed as increase in cell viability at 10 uM preincubated for 24 hrs followed by corticosterone addition and measured after 24 hrs; assay type: functional, cell-based; settings: time 48.0 hrs
Outline: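 Mouse neuroblastoma N2a cells were pretreated with test compound for 24 hrs. They were then co-treated with the neurotoxin, printed as cortisone, at 400 μM for a further 24 hrs before neuroprotection was assessed. P value thresholds were ≤0.05, <0.01 and 0.001.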

[2] = molecular target: BDNF/NT-3 growth factors receptor (Homo sapiens) (UniProt Q16620); test: Induction of TrkB activation in human SH-SY5Y cells assessed as increase in phosphorylated TrkB level at 10 uM after 4 hrs by Western blot analysis; assay type: cell-based; settings: filed as activator
BDNF/NT-3 growth factors receptor (Homo sapiens), sequence (Q16620 32-822 limits assumed): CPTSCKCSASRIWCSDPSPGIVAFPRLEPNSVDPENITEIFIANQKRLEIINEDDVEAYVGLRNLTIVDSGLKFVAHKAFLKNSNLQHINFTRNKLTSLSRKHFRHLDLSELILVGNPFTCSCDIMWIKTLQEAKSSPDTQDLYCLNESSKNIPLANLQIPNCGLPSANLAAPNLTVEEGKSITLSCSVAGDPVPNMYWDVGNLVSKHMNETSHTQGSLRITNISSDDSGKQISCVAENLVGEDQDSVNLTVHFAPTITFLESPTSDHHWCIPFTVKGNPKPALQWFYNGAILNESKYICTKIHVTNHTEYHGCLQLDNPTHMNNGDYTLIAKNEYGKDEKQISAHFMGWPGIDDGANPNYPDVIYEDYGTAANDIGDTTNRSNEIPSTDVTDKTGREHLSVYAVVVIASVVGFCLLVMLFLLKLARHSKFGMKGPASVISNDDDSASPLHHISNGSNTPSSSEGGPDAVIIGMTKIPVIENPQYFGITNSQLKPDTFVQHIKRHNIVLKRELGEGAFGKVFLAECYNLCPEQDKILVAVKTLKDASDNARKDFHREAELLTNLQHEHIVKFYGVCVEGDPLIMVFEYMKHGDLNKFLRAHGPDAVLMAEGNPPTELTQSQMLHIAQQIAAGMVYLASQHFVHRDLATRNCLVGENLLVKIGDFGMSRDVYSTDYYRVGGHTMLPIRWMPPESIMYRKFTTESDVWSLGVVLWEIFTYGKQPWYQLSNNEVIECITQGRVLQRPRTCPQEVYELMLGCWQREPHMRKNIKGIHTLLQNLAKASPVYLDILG

SH-SY5Y [3] = test: Neuroprotective activity against corticosterone-induced neurotoxicity in human SH-SY5Y cells assessed as induction of BDNF neurotropic response at 10 uM preincubated for 2 hrs followed by corticosterone addition and measured after 4 hrs by ELISA; assay type: functional, cell-based; settings: time 6.0 hrs
[4] = molecular target: BDNF/NT-3 growth factors receptor (Homo sapiens) (UniProt Q16620); test: Induction of TrkB activation in human SH-SY5Y cells assessed as increase in Akt phosphorylation at 10 uM after 4 hrs by Western blot analysis; assay type: cell-based; settings: filed as activator
[5] = molecular target: BDNF/NT-3 growth factors receptor (Homo sapiens) (UniProt Q16620); test: Induction of TrkB activation in human SH-SY5Y cells assessed as increase in ERK1/2 phosphorylation at 10 uM after 4 hrs by Western blot analysis; assay type: cell-based; settings: filed as activator
SH-SY5Y [6] = test: Neuroprotective activity against corticosterone-induced neurotoxicity in human SH-SY5Y cells assessed as induction of BDNF neurotropic response at 5 nM preincubated for 2 hrs followed by corticosterone addition and measured after 4 hrs by ELISA; assay type: functional, cell-based; settings: time 6.0 hrs
[7] = molecular target: BDNF/NT-3 growth factors receptor (Homo sapiens) (UniProt Q16620); test: Induction of TrkB activation in human SH-SY5Y cells assessed as increase in phosphorylated TrkB level at 5 nM after 4 hrs by Western blot analysis; assay type: cell-based; settings: filed as activator
N2a [8] = test: Neuroprotective activity against corticosterone-induced neurotoxicity in mouse N2a cells assessed as increase in cell viability at 5 nM preincubated for 24 hrs followed by corticosterone addition and measured after 24 hrs; assay type: functional, cell-based; settings: time 48.0 hrs
[9] = molecular target: BDNF/NT-3 growth factors receptor (Homo sapiens) (UniProt Q16620); test: Induction of TrkB activation in human SH-SY5Y cells assessed as increase in Akt phosphorylation at 5 nM after 4 hrs by Western blot analysis; assay type: cell-based; settings: filed as activator
[10] = molecular target: BDNF/NT-3 growth factors receptor (Homo sapiens) (UniProt Q16620); test: Induction of TrkB activation in human SH-SY5Y cells assessed as increase in ERK1/2 phosphorylation at 5 nM after 4 hrs by Western blot analysis; assay type: cell-based; settings: filed as activator

Measured: Activity

OCCc1ccc(O)cc1
active: N2a [1] | [2] | SH-SY5Y [3] | [4] | [5]

O=c1cc(-c2ccccc2)oc2c(O)c(O)ccc12
active: SH-SY5Y [6] | [7] | N2a [8] | [9] | [10]

OCCc1c[nH]c2ccccc12
active: N2a [1] | [2] | SH-SY5Y [3] | [4] | [5]
